Published values of several laboratories.
Cell line: HT-29
Effect on: cell growth or viability

Compound | test | setting | endpoint | result
COc1ccc(C(=O)/C=C/c2cccc(Br)c2)cc1S(N)(=O)=O | SRB | 48 h | GI50 | 1600 nM
S=C([S][Au-][P+](CCCCCC[P+]([Au-][S]C(=S)n1cccn1)(c1ccccc1)c1ccccc1)(c1ccccc1)c1ccccc1)n1cccn1 |  |  | GI50 | 642 nM
COc1cccc(Oc2ccccc2NC(=O)CNC(=O)c2cccc3ccccc23)c1 | SRB | 48 h | GI50 | 110 nM
Cc1ccc2c(c1)C(=NNc1nc3ccccc3n(C)c1=O)C(=O)N2 |  | 30 µM | inhibition | 47.6%
Cc1cc(C)n(C(=S)[S][Au][PH](CCCCCC[PH]([Au][S]C(=S)n2nc(C)cc2C)(c2ccccc2)c2ccccc2)(c2ccccc2)c2ccccc2)n1 |  |  | GI50 | 458 nM
CCN(CC)CCNC(=O)c1c(C)[nH]c(/C=C2\C(=O)Nc3ccc(F)cc32)c1C |  | 30 µM | inhibition | 59.5%
COc1ccc(C(=O)/C=C/c2cc3c(cc2Br)OCO3)cc1S(N)(=O)=O | SRB | 48 h | GI50 | 1900 nM
Cn1c(=O)c(NN=C2C(=O)Nc3ccc(F)cc32)nc2ccccc21 |  | 30 µM | inhibition | 48.1%
CC/C(=C(\c1ccccc1)c1ccc(OCCN(C)C)cc1)c1ccccc1 | ATP luminescence | 72 h | EC90 | 8400 nM
